{"source": "ChEMBL document CHEMBL5257120", "about": "(Bioorg Med Chem, 2023)", "key": {"MCF7": {"tested_on": "MCF7", "test": "Cytotoxicity against human MCF7 cells incubated for 72 hrs by Sulphorhodamine assay", "type": "functional, cell-based", "details": "MCF7, 72 h"}, "[1]": {"test": "Cytotoxicity against african green monkey Vero cells incubated for 72 hrs by Sulphorhodamine assay", "type": "toxicity, cell-based", "details": "African green monkey (Chlorocebus sabaeus)"}, "Tubulin (Homo sapiens)": {"target": "Tubulin (Homo sapiens) (UniProt P68371+Q9H4B7+P0DPH7+P68366+Q13509+Q71U36+P04350+Q3ZCM7+P07437+P68363+Q9BQE3+Q6PEY2+Q13885+Q9BVA1+Q9BUF5)", "test": "Induction of microtubule stabilization in human HeLa cells assessed as effect on cellular cytoskeletal network of tubulin at 5 to 10 uM incubated for 4 hrs by Alexa Fluor 488 staining based confocal microscopic analysis", "type": "cell-based", "details": "dose 5-10 µM", "procedure,_shortened": "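HeLa cells treated for 4 h at 5 and 10 μM. Microtubules immunostained with Alexa Fluor 488-conjugated anti-β-tubulin and imaged by confocal microscopy with a 60× Plan Apochromat objective. References: paclitaxel 5 nM, podophyllotoxin 5 μM.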"}, "[2]": {"test": "Antiinflammatory activity in mouse peritoneal macrophage assessed as inhibition of LPS-induced TNFalpha production at 10 ug/ml relative to control", "type": "functional", "parameters": "scale not given: the % may be the effect or the level left", "details": "dose 10 µg/ml"}, "[3]": {"test": "Antiinflammatory activity in mouse peritoneal macrophage assessed as reduction in LPS-induced IL6 production at 1 ug/ml", "type": "functional", "details": "dose 1 µg/ml"}, "[4]": {"test": "Toxicity in Swiss albino mouse assessed as change in body weight at 50 mg/kg, po administered for 7 days (reference value: 29.35 +/- 0.57 g)", "type": "organism-based", "details": "in vivo, 168 h, time 7 day"}, "[5]": {"test": "Toxicity in Swiss albino mouse assessed as change in body weight at 1000 mg/kg, po administered for 7 days (reference value: 29.35 +/- 0.57 g)", "type": "organism-based", "details": "in vivo, 168 h, time 7 day"}, "[6]": {"test": "Toxicity in Swiss albino mouse assessed as haemoglobin level at 5 mg/kg, po administered for 7 days (reference value: 15.66 +/- 0.80 g/dl)", "type": "organism-based", "details": "in vivo, 168 h, time 7 day"}, "[7]": {"test": "Toxicity in Swiss albino mouse assessed as haemoglobin level at 50 mg/kg, po administered for 7 days (reference value: 15.66 +/- 0.80 g/dl)", "type": "organism-based", "details": "in vivo, 168 h, time 7 day"}, "[8]": {"test": "Toxicity in Swiss albino mouse assessed as RBC level at 5 mg/kg, po administered for 7 days (reference value: 7.13 +/- 0.40 million/mm3)", "type": "organism-based, Erythrocyte", "details": "in vivo, 168 h, time 7 day", "procedure,_shortened": "(§1)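 Single acute oral dose (5, 50, 300 or 1000 mg/kg) given to Swiss albino mice, n = 6, with 7-day observation. At the end, haematological and serum biochemical parameters were measured. Compared with untreated controls; mean ± SE, ANOVA, p < 0.05.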"}, "[9]": {"test": "Toxicity in Swiss albino mouse assessed as WBC level at 5 mg/kg, po administered for 7 days (reference value: 5.29 +/- 0.51 10^3/mm3)", "type": "organism-based", "details": "in vivo, 168 h, time 7 day"}, "[10]": {"test": "Toxicity in Swiss albino mouse assessed as WBC level at 50 mg/kg, po administered for 7 days (reference value: 5.29 +/- 0.51 10^3/mm3)", "type": "organism-based", "details": "in vivo, 168 h, time 7 day"}, "[11]": {"test": "Toxicity in Swiss albino mouse assessed as WBC level at 300 mg/kg, po administered for 7 days (reference value: 5.29 +/- 0.51 10^3/mm3)", "type": "organism-based", "details": "in vivo, 168 h, time 7 day"}, "[12]": {"test": "Toxicity in Swiss albino mouse assessed as WBC level at 1000 mg/kg, po administered for 7 days (reference value: 5.29 +/- 0.51 10^3/mm3)", "type": "organism-based", "details": "in vivo, 168 h, time 7 day", "procedure,_shortened": "as §1"}, "[13]": {"test": "Hepatotoxicity in Swiss albino mouse assessed as alkaline phosphatase level at 50 mg/kg, po administered for 7 days (reference value: 260.10 +/- 26.76 U/L)", "type": "toxicity, organism-based", "details": "in vivo, 168 h, time 7 day", "procedure,_shortened": "as §1"}, "[14]": {"test": "Hepatotoxicity in Swiss albino mouse assessed as alkaline phosphatase level at 1000 mg/kg, po administered for 7 days (reference value: 260.10 +/- 26.76 U/L)", "type": "toxicity, organism-based", "details": "in vivo, 168 h, time 7 day", "procedure,_shortened": "as §1"}, "[15]": {"test": "Hepatotoxicity in Swiss albino mouse assessed as SGOT level at 5 mg/kg, po administered for 7 days (reference value: 31.51 +/- 6.31 U/L)", "type": "toxicity, organism-based", "details": "in vivo, 168 h, time 7 day", "procedure,_shortened": "as §1"}, "[16]": {"test": "Hepatotoxicity in Swiss albino mouse assessed as SGOT level at 300 mg/kg, po administered for 7 days (reference value: 31.51 +/- 6.31 U/L)", "type": "toxicity, organism-based", "details": "in vivo, 168 h, time 7 day", "procedure,_shortened": "as §1"}, "[17]": {"test": "Hepatotoxicity in Swiss albino mouse assessed as SGOT level at 1000 mg/kg, po administered for 7 days (reference value: 31.51 +/- 6.31 U/L)", "type": "toxicity, organism-based", "details": "in vivo, 168 h, time 7 day", "procedure,_shortened": "as §1"}, "[18]": {"test": "Hepatotoxicity in Swiss albino mouse assessed as SGPT level at 5 mg/kg, po administered for 7 days (reference value: 17.01 +/- 2.33 U/L)", "type": "toxicity, organism-based", "details": "in vivo, 168 h, time 7 day", "procedure,_shortened": "as §1"}, "[19]": {"test": "Hepatotoxicity in Swiss albino mouse assessed as SGPT level at 50 mg/kg, po administered for 7 days (reference value: 17.01 +/- 2.33 U/L)", "type": "toxicity, organism-based", "details": "in vivo, 168 h, time 7 day", "procedure,_shortened": "as §1"}, "[20]": {"test": "Hepatotoxicity in Swiss albino mouse assessed as serum protein level at 5 mg/kg, po administered for 7 days (reference value: 5.73 +/- 0.21 mg/ml)", "type": "toxicity, organism-based", "details": "in vivo, 168 h, time 7 day", "procedure,_shortened": "as §1"}, "[21]": {"test": "Hepatotoxicity in Swiss albino mouse assessed as serum protein level at 50 mg/kg, po administered for 7 days (reference value: 5.73 +/- 0.21 mg/ml)", "type": "toxicity, organism-based", "details": "in vivo, 168 h, time 7 day", "procedure,_shortened": "as §1"}, "[22]": {"test": "Renal toxicity in Swiss albino mouse assessed as creatinine level at 5 mg/kg, po administered for 7 days (reference value: 0.76 +/- 0.06 mg/dl)", "type": "organism-based", "details": "in vivo, 168 h, time 7 day", "procedure,_shortened": "as §1"}, "[23]": {"test": "Renal toxicity in Swiss albino mouse assessed as creatinine level at 50 mg/kg, po administered for 7 days (reference value: 0.76 +/- 0.06 mg/dl)", "type": "organism-based", "details": "in vivo, 168 h, time 7 day", "procedure,_shortened": "as §1"}, "[24]": {"test": "Renal toxicity in Swiss albino mouse assessed as creatinine level at 300 mg/kg, po administered for 7 days (reference value: 0.76 +/- 0.06 mg/dl)", "type": "organism-based", "details": "in vivo, 168 h, time 7 day", "procedure,_shortened": "as §1"}, "[25]": {"test": "Toxicity in Swiss albino mouse assessed as cholesterol level at 5 mg/kg, po administered for 7 days (reference value: 140.17 +/- 3.76 mg/dl)", "type": "organism-based", "details": "in vivo, 168 h, time 7 day"}, "[26]": {"test": "Toxicity in Swiss albino mouse assessed as triglyceride level at 50 mg/kg, po administered for 7 days (reference value: 136.88 +/- 3.12 mg/dl)", "type": "organism-based", "details": "in vivo, 168 h, time 7 day"}, "[27]": {"test": "Toxicity in Swiss albino mouse assessed as change in absolute lungs weight at 5 to 1000 mg/kg, po administered for 7 days", "type": "organism-based", "details": "in vivo, 168 h, dose 5-1000 mg/kg, time 7 day"}, "[28]": {"test": "Toxicity in Swiss albino mouse assessed as change in absolute brain weight at 5 to 1000 mg/kg, po administered for 7 days", "type": "organism-based", "details": "in vivo, 168 h, dose 5-1000 mg/kg, time 7 day"}, "[29]": {"test": "Toxicity in Swiss albino mouse assessed as change in relative liver weight at 5 to 1000 mg/kg, po administered for 7 days", "type": "organism-based", "details": "in vivo, 168 h, dose 5-1000 mg/kg, time 7 day"}, "[30]": {"test": "Toxicity in Swiss albino mouse assessed as change in relative brain weight at 5 to 1000 mg/kg, po administered for 7 days", "type": "organism-based", "details": "in vivo, 168 h, dose 5-1000 mg/kg, time 7 day"}, "[31]": {"test": "Toxicity in Swiss albino mouse assessed as change in relative heart weight at 5 to 1000 mg/kg, po administered for 7 days", "type": "organism-based", "details": "in vivo, 168 h, dose 5-1000 mg/kg, time 7 day"}, "[32]": {"test": "Toxicity in Swiss albino mouse assessed as mortality at 5 to 1000 mg/kg, po administered for 7 days", "type": "organism-based", "details": "in vivo, 168 h, dose 5-1000 mg/kg, time 7 day"}}, "note": "Active and inactive are the calls of the source. The calls are words filed in the database; no cut-off is given here."}
{"smiles": "COc1cc(C2/C(=C/c3ccc(/C=C/C(=O)NO)cc3)C(=O)c3cc(OC)c(OC)c(OC)c32)cc(OC)c1OC", "note": "(centres undefined)", "values": [{"measurement": "IC50", "setting": "MCF7", "value": "> 100", "unit": "µM"}, {"measurement": "IC50 at 72 h", "setting": "[1]", "value": 100, "unit": "µM"}, {"measurement": "Activity", "setting": "Tubulin (Homo sapiens)", "value": "Active"}, {"measurement": "Activity", "setting": "[2]", "value": 29.22, "unit": "%"}, {"measurement": "Activity", "setting": "[3]", "value": 2617.2, "unit": "pg/mL"}, {"measurement": "Activity", "setting": "[4]", "value": 28.18, "unit": "g"}, {"measurement": "Activity", "setting": "[5]", "value": 27.43, "unit": "g"}, {"measurement": "Activity", "setting": "[6]", "value": 17.63, "unit": "g/dL"}, {"measurement": "Activity", "setting": "[7]", "value": 15.54, "unit": "g/dL"}, {"measurement": "Activity", "setting": "[8]", "value": 8.96, "unit": "million/mm3"}, {"measurement": "Activity", "setting": "[9]", "value": "5.01 10^3/mm3"}, {"measurement": "Activity", "setting": "[10]", "value": "4.34 10^3/mm3"}, {"measurement": "Activity", "setting": "[11]", "value": "5.75 10^3/mm3"}, {"measurement": "Activity", "setting": "[12]", "value": "4.73 10^3/mm3"}, {"measurement": "Activity", "setting": "[13]", "value": 281.72, "unit": "U/L"}, {"measurement": "Activity", "setting": "[14]", "value": 277.51, "unit": "U/L"}, {"measurement": "Activity", "setting": "[15]", "value": 28.87, "unit": "U/L"}, {"measurement": "Activity", "setting": "[16]", "value": 29.93, "unit": "U/L"}, {"measurement": "Activity", "setting": "[17]", "value": 33.4, "unit": "U/L"}, {"measurement": "Activity", "setting": "[18]", "value": 16.79, "unit": "U/L"}, {"measurement": "Activity", "setting": "[19]", "value": 19.56, "unit": "U/L"}, {"measurement": "Activity", "setting": "[20]", "value": 5.44, "unit": "mg/mL"}, {"measurement": "Activity", "setting": "[21]", "value": 5.64, "unit": "mg/mL"}, {"measurement": "Activity", "setting": "[22]", "value": 0.58, "unit": "mg/dL"}, {"measurement": "Activity", "setting": "[23]", "value": 0.69, "unit": "mg/dL"}, {"measurement": "Activity", "setting": "[24]", "value": 0.64, "unit": "mg/dL"}, {"measurement": "Activity", "setting": "[25]", "value": 162.42, "unit": "mg/dL"}, {"measurement": "Activity", "setting": "[26]", "value": 129.78, "unit": "mg/dL"}, {"measurement": "Activity", "setting": "[27]", "value": "Non-Toxic"}, {"measurement": "Activity", "setting": "[28]", "value": "Non-Toxic"}, {"measurement": "Activity", "setting": "[29]", "value": "Non-Toxic"}, {"measurement": "Activity", "setting": "[30]", "value": "Non-Toxic"}, {"measurement": "Activity", "setting": "[31]", "value": "Non-Toxic"}, {"measurement": "Activity", "setting": "[32]", "value": "Non-Toxic"}]}
